The subject of experiment [1] is A2780. As to the kind of experiment: Antiproliferative activity against human A2780 cells after […] by Alamar Blue assay. The format is functional, cell-based. (In general: Resazurin is reduced to fluorescent resorufin, in cell work by metabolically active cells.)
Experiment [2] has as its system A2058. Kind of experiment: Antiproliferative activity against human A2058 cells after 96 hrs by CellTitre-Glo luminescent assay. The format is functional, cell-based. The note with it: A2058, 96 h.
Experiment [3] is described as follows: Antiproliferative activity against human H522-T1 cells after 96 hrs by CellTitre-Glo luminescent assay. The format is functional, cell-based. To be noted: H522-T1, 96 h.
The test system of experiment [4] is A2058. Kind of experiment: Selectivity ratio of IC50 for human A2780 cells to IC50 for human A2058 cells. Type of experiment: functional.
The test system of experiment [5] is Plasmodium falciparum. Kind of experiment: Antiplasmodial activity against Plasmodium falciparum Dd2 assessed as growth inhibition after 72 hrs by SYBR Green I dye based assay. The format is functional, organism-based. The note with it: Dd2, 72 h. The method, boiled down: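 Ring-stage parasite cultures at 1% hematocrit and 1% parasitemia, grown 72 h at 37 °C with increasing drug concentrations under 5.05% CO2/4.93% O2/90.2% N2. Viability read by DNA quantitation with SYBR Green I in lysis buffer (0.4 µL dye per mL lysis buffer). IC50 from nonlinear regression curve fitting.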

As a reminder, the IC50 is the concentration at which inhibition is half-maximal. For the compound `CC[C@H]1C[C@@H]2CC[C@@H](O2)[C@@H](C)C(=O)O[C@H](C)C[C@H]2CC[C@H](O2)[C@H](C)C(=O)O[C@@H](C)C[C@@H]2CC[C@@H](O2)[C@@H](C)C(=O)O[C@H](C)C[C@H]2CC[C@H](O2)[C@H](C)C(=O)O1` [MONACTIN], the IC50 is 130 nM in experiment [1], 20 nM in experiment [2] and 10 nM in experiment [3]. Besides, in experiment [4], the “Ratio IC50” value is 6.5.

As for `C=C1NC(=O)[C@H]([C@H](C)OC)N(C)C1=O`, in experiment [5], the IC50 is 50000 nM.

On to `CC[C@H]1C[C@@H]2CC[C@@H](O2)[C@@H](C)C(=O)O[C@H](C)C[C@H]2CC[C@H](O2)[C@H](C)C(=O)O[C@@H](CC)C[C@@H]2CC[C@@H](O2)[C@@H](C)C(=O)O[C@H](C)C[C@H]2CC[C@H](O2)[C@H](C)C(=O)O1` [DINACTIN], for which the results for the IC50 in experiment [1], in experiment [2] and in experiment [3] were 260 nM, 20 nM and 10 nM, respectively. In addition, the “Ratio IC50” value in experiment [4] was 13.

Regarding `Cn1c(=O)/c(=C/c2ccccc2)[nH]c(=O)/c1=C/c1ccccc1`, in experiment [5], the IC50 turned out to be 6570 nM.

In the case of `C[C@@H]1C[C@H]2CC[C@H](O2)[C@H](C)C(=O)O[C@@H](C)C[C@@H]2CC[C@@H](O2)[C@@H](C)C(=O)O[C@H](C)C[C@H]2CC[C@@H](O2)[C@H](C)C(=O)O[C@@H](C)C[C@@H]2CC[C@@H](O2)[C@@H](C)C(=O)O1` [NONACTIN], the IC50 in experiment [1] came to 160 nM; in experiment [2] it was 260 nM; in experiment [3], 190 nM.

The values above are taken from ChEMBL document CHEMBL3632503, “Antiproliferative and antiplasmodial compounds from selected Streptomyces species” (Bioorg Med Chem Lett, 2015).
